Assay results gathered from unrelated publications.
Lines come from different studies, so protocols differ.
Target: Rho-associated protein kinase 1 (ROCK1, Homo sapiens, UniProt Q13464)

| SMILES | assay | conditions | remaining binding |
| --- | --- | --- | --- |
| Cc1cnc(Nc2ccc(C(=O)N3CCC(N4CCCC4)CC3)cc2)nc1-c1cc2ccccc2s1 | binding, competition with immobilised ligand | 1 µM | 7.7% |
| O=C(NCC1CCOCC1)c1n[nH]cc1NC(=O)c1c(F)cccc1F | binding, competition with immobilised ligand | 1 µM | 83% |
| CS(=O)(=O)c1cc(C2(NC(=O)c3cncc4c3cnn4-c3ccc(F)cc3)CC2)ccn1 | cell-free assay, competition with immobilised ligand | 1 µM | 79% |
| COc1cnc(Nc2cccc(S(N)(=O)=O)c2)nc1N1CCN(c2ccccc2)CC1 | binding, competition with immobilised ligand | 1 µM | 78% |
| CS(=O)(=O)N1CCCC(NC(=O)[C@H](CCC2CCCCC2)NC(=O)c2ccc(CNC(=O)c3cnc4ccccn34)cc2)C1 (stereo partly shown) | cell-free assay, competition with immobilised ligand | 0.1 µM | 100% |
| CN(C)c1nccc(-c2cnn3ncccc23)n1 | binding | 1 µM | 100% |
| N#Cc1ccc(Nc2ccc3[nH]c(=O)[nH]c3c2)c(Cl)c1 | cell-free assay, competition with immobilised ligand | 1 µM | 100% |
| O=C(NCCCN1CCOCC1)c1ccc(Nc2nccc(-c3cc4ccccc4s3)n2)cc1 | binding, competition with immobilised ligand | 1 µM | 54% |
| FC(F)(F)Oc1cccc(-c2cnc3ccc(-c4ccncc4)nn23)c1 | binding, competition with immobilised ligand | 5 µM | 42% |
| c1cnn2ncc(-c3ccnc(N4CCC45COC5)n3)c2c1 | binding | 1 µM | 77% |
| Cc1c(C(=O)O)cc(-c2ccc(C3CCNCC3)cc2)c2ccc(-c3ccc(C(F)(F)F)cc3)cc12 | binding, competition with immobilised ligand | 1 µM | 100% |
| C=CC(=O)N1CCC(C(=O)NCC(=O)N2CCN(c3nc(-c4cnc(N)nc4C(F)F)nc(N4CCOCC4)n3)CC2)CC1 | binding, competition with immobilised ligand | 1 µM | 100% |
| CNC(=O)[C@@H]1CC[C@@H](n2c(-c3ccc4cnccc4c3)nc3ccc(C(=O)NCc4cccc(C(N)=O)c4)cc32)C1 | binding, competition with immobilised ligand | 1 µM | 100% |
| CN(C)c1nccc(-c2cnc3ncccn23)n1 | binding | 1 µM | 74% |
| CC(=O)c1c(NS(C)(=O)=O)c2cc(-c3ccc(Cl)cc3)c(-c3ccc(Cl)cc3Cl)nc2n(C)c1=O | cell-free assay, competition with immobilised ligand | 1 µM | 85% |
| C[C@H]1CCN(c2nccc(-c3cnn4ncccc34)n2)C1 | binding | 1 µM | 81% |
| COc1ncc2cc3ccccc3nc2c1C#N | cell-free assay, competition with immobilised ligand | 5 µM | 84% |
| O=C(c1ccc(Nc2ncc(Cl)c(-c3ccc(Cl)s3)n2)cc1)N1CCC(N2CCCC2)CC1 | binding, competition with immobilised ligand | 1 µM | 4.9% |
| N[C@H]1CCN(c2nccc(-c3cnn4ncccc34)n2)C1 | binding | 1 µM | 73% |
| CC(C)CC(=O)N1CCc2nc(-c3ccc(Br)cc3)nc(N(C)Cc3ccccc3)c2C1 | cell-free assay, competition with immobilised ligand | 0.1 µM | 78% |
| CC1CCCN1c1nccc(-c2cnn3ncccc23)n1 (stereo not shown) | binding | 1 µM | 100% |
| CCC(=N\O)/C(C)=C/c1ccc(F)cc1 | cell-free assay, competition with immobilised ligand | 1 µM | 100% |
